Source: PubChem
PAD4 inh – human PAD4 inhibitors, primary screen, biochemical, fluorescence polarization, 1536-well format | Protein-arginine deiminase type-4 (Homo sapiens), Q9UM07 | recombinant PAD4, RCA probe fluorescence polarization | inhibition, % at 6.36 µM | 330,000 compounds, 0.41% hits;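 active = percent inhibition above a cutoff equal to the mean of all tested compounds plus 3 SD, cut at about 15% in these data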;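 note: 0% = PAD4 with RCA probe and DMSO and 100% = probe without PAD4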
GSTO1 counter – inhibitors of recombinant GSTO1, primary screen, counter-screen for RBBP9 inhibitor project, biochemical, fluorescence polarization | Glutathione S-transferase omega-1 (Homo sapiens), P78417 | activity-based probe fluorescence polarization | inhibition, % at 5.96 µM | 300,000 compounds, 1.1% hits | AID 1974, 2009;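 active = inhibition above the campaign mean inhibition plus 3 SD, cut at about 35% in these data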;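 note: 0% = GSTO1-1 with DMSO and 100% = wells lacking GSTO1-1 enzyme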
Target sequence (P78417 whole entry, looked up): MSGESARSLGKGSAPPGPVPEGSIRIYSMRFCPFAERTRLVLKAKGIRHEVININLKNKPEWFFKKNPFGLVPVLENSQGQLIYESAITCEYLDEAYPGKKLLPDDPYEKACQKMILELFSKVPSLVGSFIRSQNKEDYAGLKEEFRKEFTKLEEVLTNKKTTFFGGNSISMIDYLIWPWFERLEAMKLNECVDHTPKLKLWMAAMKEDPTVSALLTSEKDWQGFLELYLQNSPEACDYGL
TDP2 absorb – human TDP2 enzyme inhibitors, primary screen, biochemical, epi absorbance, recombinant enzyme; T5PNP hydrolysis, p-nitrophenol absorbance 415 nm; inhibition, % at 12.8 µM; 370,000 compounds, 0.34% hits; AID 720702, 2013;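 active = inhibition above the mean of all tested compounds plus 3 SD, set per campaign, cut at about 25% in these data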;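 note: 0% = DMSO with enzyme and 100% = buffer with substrate but no TDP2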
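Test system: human TDP2 enzyme; Input: 120 nM TDP2 per well; Buffer or medium: Mg2+-containing Tris-HCl buffer, pH 7.5; Reagent: 5 mM T5PNP; Dosing: 12.8 µM single point, 1% DMSO; Incubation: reaction 2 h, 37 °C; Detection: p-Nitrophenol epi absorbance; Read-out: % inhibition relative to enzyme-containing and enzyme-free wells; Replicates: single well per compound.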
CTSL1 counter – Fasciola hepatica cathepsin L1 inhibitors, primary screen, counter-screen for PFM18AAP inhibitor project, biochemical, QFRET, fluorogenic peptide substrate; recombinant F. hepatica cathepsin L1, Z-Leu-Arg-MCA fluorescence; inhibition, % at 5.96 µM; 300,000 compounds, 0.49% hits;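 active = inhibition above the mean of all tested compounds plus 3 SD, set per screening campaign, cut at about 17% in these data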;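 note: 0% = plate median of test compound wells and 100% = 1 µM Z-Phe-Ala-diazomethylketone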
GSTO1 confirm – GSTO1 inhibitor hit confirmation, counter-screen for RBBP9 inhibitor project, biochemical, fluorescence polarization, triplicate; shares compounds with GSTO1 counter; recombinant GSTO1, probe fluorescence polarization; inhibition, % at 5.96 µM; 2,400 compounds, 54% hits; AID 2176, 2009;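 active = inhibition above the primary screen's cutoff, its mean inhibition plus 3 SD, cut at about 35% in these data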;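 note: loss of polarization as inhibitors block binding of rhodamine sulfonate ester activity probe; 0% = GSTO1 with DMSO and 100% = wells lacking GSTO1 enzyme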
An asterisk follows results filed as active; . = not tested or not shown. Hits are enriched below; roughly 1.4% of the tested compounds scored in any of these assays.

SMILES	PAD4 inh	GSTO1 counter	TDP2 absorb	CTSL1 counter	GSTO1 confirm
O=C(CCl)Nc1ccccc1Sc1ccc(Cl)cc1	7	90*	-7	21*	94*
CCn1c(-c2ccccc2Cl)nn(CC(=O)NCCc2ccccc2)c1=S	-2	-3	11	-4	.
CCn1cc(CCC(=O)O)c(C)n1	4	10	8	2	.
CC(C(=O)O)N1C(=O)/C(=C/C=C/c2ccco2)SC1=S (stereo unspecified)	-1	64*	3	4	30
CCCNC(=O)COC(=O)c1ccccc1C(=O)c1ccc(Cl)c([N+](=O)[O-])c1	2	11	1	9	.
Cc1cc(C(=O)CCl)c(C)n1-c1cccc([N+](=O)[O-])c1	2	96*	1	12	94*
CCN1Cc2nnn(Cc3ccc(C)cc3)c2-c2ccccc2S1(=O)=O	.	.	-8	.	.
Cc1ccc(S(=O)(=O)Nc2c(O)ccc3ccccc23)cc1	-13	23	.	0	.
COc1ccc(S[C@]2(C(=O)NC(C)C)CC(=O)N[C@@H]2c2ccc(OC)cc2)cc1	.	.	5	.	.
CCOC(=O)CC[C@H]1CC[C@]2(CCCN(C3CCCCC3)C2)O1	.	.	0	.	.
Cc1cc(C(=O)CCl)c(C)n1CCc1ccccc1	-6	79*	4	17*	97*
Cc1n[nH]c(=S)n1/N=C/c1c(O)ccc2ccccc12	-7	59*	-2	5	8
CCC(=O)OC1(C)C(=O)C2=COC(c3ccc(OC)cc3)=CC2=C(Br)C1=O (stereo unspecified)	-10	33	4	0	.
C=CCN1C(=O)NC(c2ccccc2)(C(F)(F)F)S/C1=C(\C#N)c1nnc(N2CCOCC2)n1-c1ccccc1 (stereo unspecified)	1	43*	-7	3	58*
Cc1cccc(Cn2cc(COC(=O)N3CCCC3)nn2)c1	.	.	0	.	.
CCOC(=O)C1=C(C)OC(N)=C(C#N)C1c1cc2c(cc1[N+](=O)[O-])OCO2 (stereo unspecified)	-11	46*	-6	10	17
O=S1(=O)CC2c3ccccc3CN2CN1Cc1ccccc1 (stereo unspecified)	.	.	7	.	.
CCN(c1ccc(NC(=O)COC(=O)CCC(=O)c2ccc(F)cc2)cc1)C(C)C	-3	38*	-3	-36	24
COC1=CC(=O)C(O)=C(CCCCCCC/C=C/CCCCCCCC2=C(O)C(=O)C=C(OC)C2=O)C1=O	6	91*	.	0	90*
COc1cccc2c(=O)c3cccc(N)c3[nH]c12	-6	67*	2	-1	14
O=C(O)c1ccc(N=Nc2c(O)ccc3ncccc23)cc1	-8	60*	5	7	41*
CSc1ccccc1NC(=O)COC(=O)c1ccccc1Cc1ccccc1	-1	69*	7	6	4
CCOC(=O)[C@@]12CCC3=C1N(CCC3)C(=O)[C@H](CC(=O)N1CCN(C(=O)C3CC3)CC1)C2	.	.	-5	.	.
O=C(Nc1nc2ncccn2c1-c1ccc(C(F)(F)F)cc1)c1ccccc1	.	.	0	.	.
Cc1ccc(NC(=O)CCS(=O)(=O)c2ccccc2)c(C)c1	.	.	16	.	.
SMILES	PAD4 inh	GSTO1 counter	TDP2 absorb	CTSL1 counter	GSTO1 confirm
COc1ccc(CCNC(=O)c2noc(C(C)C)c2[N+](=O)[O-])cc1OC	0	39*	-2	-7	30
COc1cc(-c2nc(C(=O)NC3CCN(Cc4ccccc4)CC3)cc3c2[nH]c2ccccc23)cc(OC)c1OC	1	-24	.	2	.
O=C(CSc1nnc(-c2ccco2)o1)c1ccc([N+](=O)[O-])cc1	-10	47*	8	5	24
Cc1ccc(CN2CCCCC(NC(=O)c3cccc([N+](=O)[O-])c3)C2=O)cc1 (stereo unspecified)	.	.	-6	.	.
O=C(N/N=C/c1cc(Br)c(Br)o1)c1cccnc1	4	44*	7	11	15
COC(=O)C1Cc2c([nH]c3ccccc23)C2(CCN(Cc3ccccc3)CC2)N1 (stereo unspecified)	2	62*	4	6	4
COCCNC(=O)C[C@H]1CC[C@H]2[C@@H](COc3ccc(NS(=O)(=O)c4ccc(Cl)cc4)cc3C(=O)N2C)O1	.	.	8	.	.
